Experimental findings from ChEMBL document CHEMBL4382230, “Structure-activity relationships, biological evaluation and structural studies of novel pyrrolonaphthoxazepines as antitumor agents” (Eur J Med Chem, 2019) are described below.

The test system of series [1] is HCC827. Briefly: Cytotoxicity against human HCC827 cells assessed as reduction in cell survival at 0.1 to 10 uM after 18 hrs by MTT assay. In kind it is functional, cell-based. The procedure, abridged:
(§1)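 Seeded at 2,500 cells/well in medium with 10% serum. After adhesion, exposed to 0.1, 1 and 10 μM in medium with 5% serum for 18 h. Medium then replaced with fresh medium containing 1.2 mM MTT for 4 h; formazan dissolved in DMSO, absorbance at 540 nm. Results given as % of basal response.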
(In general: Tetrazolium dyes change colour on reduction, which living cells bring about.)

Series [2] concerns NB-4. Briefly: Cell cycle arrest in human NB4 cells assessed as accumulation of cells at G1 phase after 24 hrs by propidium iodide staining-based flow cytometric analysis. In kind it is functional. The procedure, abridged:
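NB4 cultured at 37 °C, 5% CO2 in RPMI-1640 with 10% heat-inactivated FBS. Treated at 50 and 100 nM, 1 and 10 μM for 24 h. Cells fixed/permeabilized in 70% ethanol overnight at 4 °C, then given RNase and 20 μg/ml PI for 30 min. Doublets excluded, 20,000 events per sample; cell-cycle phase distribution analysed.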

In series [3] the test system is NCI-H929. Briefly: Induction of apoptosis in human NCI-H929 cells at 500 nM after 48 hrs by Annexin V/propidium iodide staining-based flow cytometric analysis relative to control. Format: functional. The procedure, abridged: (§2)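 Seeding density: NCI-H929 and Ca9.22 at 30×10^4 cells/mL, SCC4 at 15×10^4 cells/mL. Cells exposed 48 h to compound (500 nM; 50 μM in SCC4 for one compound) or vehicle (1% EtOH v/v). Annexin V/PI staining, flow cytometry, 10,000 cells gated on vehicle-treated cells. Three independent experiments, mean ± S.E.M, T-test.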
Background: In flow cytometry, cells or beads pass a laser one at a time.

Series [4] can be described thus: Solubility of compound in pH 7.4 aqueous solution after 12 hrs by HPLC analysis. In kind it is physicochemical. The procedure, abridged: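 Water solubility at pH 7.4 measured by HPLC analysis.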
Series [5] relates to A549. The series is described as follows: Cytotoxicity against human A549 cells assessed as reduction in cell survival at 0.1 to 10 uM after 18 hrs by MTT assay. Format: functional, cell-based. The procedure, abridged:
as §1

For series [6], the system named is A2780. Briefly: Cytotoxicity against human A2780 cells after 48 hrs by MTT assay. Format: functional, cell-based. The conditions noted are these: A2780, 48 h. In outline: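 Cells seeded at 12,000 to 17,000 per well depending on line, incubated overnight, then given serial dilutions of ligand for 48 h. MTT at 2.5 mg/mL added for 4 h at 37 °C, formazan solubilized overnight (10% SDS, 45% dimethylformamide, pH 5.5), absorbance read at 595/690 nm. IC50 from log-dose response curves; mean ± SE of three independent assays.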

The subject of series [7] is GISTT1. The series is described as follows: Cytotoxicity against human GISTT1 cells assessed as reduction in cell viability at 1 uM after 48 hrs by alamar blue assay. Format: functional, cell-based. In outline:
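GIST-T1 seeded at 4000 cells/well, exposed to 1 or 10 μM for 48 h; viability read by AlamarBlue.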
For orientation: Resazurin is reduced to fluorescent resorufin, in cell work by metabolically active cells.

The test system of series [8] is Ca9-22. The series is described as follows: Induction of apoptosis in human Ca9-22 cells at 500 nM after 48 hrs by Annexin V/propidium iodide staining-based flow cytometric analysis relative to control. In kind it is functional, cell-based. The procedure, abridged: as §2
In series [9] the test system is Ca9-22. The series is described as follows: Cytotoxicity against human Ca9-22 cells after 72 hrs by MTT assay. Format: functional, cell-based. As to conditions: Ca9-22, 72 h.
Series [10] addresses Tubulin (Homo sapiens) (UniProt P68371+Q9H4B7+P0DPH7+P68366+Q13509+Q71U36+P04350+Q3ZCM7+P07437+P68363+Q9BQE3+Q6PEY2+Q13885+Q9BVA1+Q9BUF5). Briefly: Displacement of podophyllotoxin from tubulin (unknown origin) by ultracentrifugation method. Format: protein-complex assay.
The subject of series [11] is PC-9. Briefly: Induction of apoptosis in human PC9 cells assessed as increase in caspase-3 expression at 10 uM after 18 hrs by Western blot analysis. In kind it is functional, cell-based. In outline:
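PC9 and HCC827 maintained in DMEM with 10% FBS, then exposed to 10 μM compound for 18 h in 5% serum. Caspase 3 activation and cell cycle proteins examined by western blot.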

Series [12] concerns B16-F10. Briefly: Cytotoxicity against mouse B16F10 cells assessed as reduction in cell survival at 0.1 to 10 uM after 18 hrs by MTT assay. In kind it is functional, cell-based. In outline:
as §1

Series [13] can be described thus: Ratio of IC50 for mouse NIH/3T3 cells harboring MDR G185 to IC50 for mouse NIH/3T3 cells. In outline:
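Relative resistance: IC50 in the P-gp overexpressing resistant line divided by IC50 in the parental line. Both IC50s came from the 48 h MTT assay (serial dilutions, absorbance at 595/690 nm, log-dose response curves, three independent assays).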

Series [14] relates to HL-60. The series is described as follows: Induction of autophagy in serum starved human HL60 cells assessed as increase in LC3B-2 levels at 10 uM after 105 mins in presence of lysosomal inhibitor chloroquine by immunoblot analysis. In kind it is functional, cell-based. The procedure, abridged:
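HL-60 in serum-supplemented RPMI 1640, or starved in Earle's Balanced Salts for 15 min beforehand, then treated with 10 μM compound with or without 40 μM chloroquine for 1 h 45 min or 16 h. LC3B-II measured by immunoblot, densitometry normalized to actin, three independent experiments, Student's T-test.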

A short description of series [15]: Chemical stability of compound in pH 7.4 aqueous solution assessed as compound remaining after 24 hrs by HPLC analysis. In kind it is physicochemical. The conditions noted are these: read-out: Stability.
For series [16], the system named is HL-60. Briefly: Cytotoxicity against human HL60 cells assessed as reduction in cell viability after 72 hrs by alamar blue assay. Format: functional, cell-based. As to conditions: HL-60, 72 h. In outline: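 HL-60 at 300,000 cells/ml treated in triplicate with compound or vehicle (0.1% v/v DMSO) for 72 h. Cells then incubated in 10% (v/v) AlamarBlue and fluorescence read at excitation 544 nm, emission 590 nm. IC50 is the mean of at least three separate determinations.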

Series [17] deals with SCC-4. Briefly: Induction of apoptosis in human SCC4 cells at 500 nM after 48 hrs by Annexin V/propidium iodide staining-based flow cytometric analysis relative to control. Format: functional. In outline:
as §2

By solubility is commonly meant the concentration that dissolves in the medium under given conditions. Read a low solubility as little dissolved substance. As usually defined, the IC50 is the point on the concentration scale where inhibition reaches its midpoint.

In brackets after ≈: the same amount, converted by molar mass. Activity calls are given as the source filed them. The rule behind the calls is not given here.

Take `CC(=O)OC1=C(c2cccc3ncccc23)Oc2cc3ccccc3cc2-n2cccc21`: the outcome in [1], in [5], in [7], in series [11], in series [12] and in [14] was Active. The Activity result is “Dose-dependent effect” in [2], >40% in [3] and >40% in series [17]. The same compound yielded a solubility at 12 h in series [4] of 458 µM (≈ 192 µg/mL). Further, the IC50 in series [6] worked out at 80 nM; in series [9] it was 4500 nM; in series [16], 294 nM. The result in series [8] was inactive. Besides, the inhibition entry in series [10] is “Active”. Further, the “Ratio IC50” value in [13] was found to be 2. The remaining at 24 h in [15] worked out at 95.6%.
